Results reported in PubChem BioAssay AID2375 (NMMLSC, 2010).
Results filed as inconclusive are left out. The source made the active and inactive calls.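 Rule for the calls: active = compounds that lower growth-factor-driven active Cdc42 or Rac1 at 10 micromolar by more than 15 percent; inactive = the rest, inconclusive results apart.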

Key:
[1] = test system: Cdc42; test: modulation of active Cdc42 and Rac1 in cells, profiling panel, Ras-related GTPase inhibitor project, cell lysate, ELISA, panel (AID 2375); conditions: NIH 3T3 cells, EGF-stimulated, PAK G-LISA active GTPase, stronger effect = lower value
Procedure, shortened: (§1)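 system = 3T3 lysates on PAK-coated wells | amount = equal cellular protein per well from snap-frozen lysates | reagent = EGF 10 ng/ml, with or without | dosing = compound at 1 and 10 µM | detection = colorimetric PAK-capture ELISA | evaluation = ng active GTPase per lysate, normalized to maximal EGF response | control set = EGF-stimulated and unstimulated lysates, GTPase standard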

[2] = test system: Rac1; test: as above; conditions: NIH 3T3 cells, EGF-stimulated, PAK G-LISA active GTPase, stronger effect = lower value
Procedure, shortened: as §1

Row | Structure (SMILES) | normalized active GTPase ([1]; active GTPase, at 1 µM) | normalized active GTPase ([2]; active GTPase, at 1 µM) | normalized active GTPase ([1]; at 10 µM) | normalized active GTPase ([2]; at 10 µM)
1 | COc1ccc(C2CC(c3cccc(OC)c3)=NN2c2ccc(S(N)(=O)=O)cc2)cc1 (centres undefined) | 0.442 | – | 1.25 (inactive) | –
2 | COc1ccc(C2CC(c3ccccc3)=NN2c2ccc(S(N)(=O)=O)cc2)cc1OC (centres undefined) | 0.87 | – | 0.856 (inactive) | –
3 | NS(=O)(=O)c1ccc(N2N=C(c3ccccc3)CC2c2cccc(Br)c2)cc1 (centres undefined) | 0.764 | 0.556 | 1.4 (inactive) | 0.691
4 | Cc1cccc(C2CC(c3ccccc3)=NN2c2ccc(S(N)(=O)=O)cc2)c1 (centres undefined) | 0.979 | 1.09 | 0.726 | 0.932 (inactive)

The next lines start with results.

Row | normalized active GTPase ([1]; active GTPase, at 1 µM) | normalized active GTPase ([2]; active GTPase, at 1 µM) | Structure (SMILES) | normalized active GTPase ([1]; at 10 µM) | normalized active GTPase ([2]; at 10 µM)
5 | 0.923 | 0.724 | COc1ccc(C2CC(c3ccccc3)=NN2c2ccc(S(N)(=O)=O)cc2)cc1 (centres undefined) | 0.626 | 0.612
6 | 0.994 | 0.782 | Cc1ccc(C2CC(c3ccccc3)=NN2c2ccc(S(N)(=O)=O)cc2)cc1 (centres undefined) | 0.667 | 0.941 (inactive)
7 | 1.12 | 0.5 | NS(=O)(=O)c1ccc(N2N=C(c3ccccc3)CC2c2ccc(Br)cc2)cc1 (centres undefined) | 0.895 (inactive) | 0.47
